The values that follow come from article PMC3754432 (Journal of the American Chemical Society, 2013).

Values joined by “and” are separate entries in the source; they are usually repeats but may differ in a detail not shown here. Equal entries are not always repeated.

Data set [1] has as its system 2B6. The following applies: cited from earlier work.
Data set [2] concerns the target T1, Cytochrome P450 2B6 (Homo sapiens, UniProt P20813, K262R/Y226H).
T1 sequence (P20813 with tags, fused parts or gaps Y226H/K262R limits assumed): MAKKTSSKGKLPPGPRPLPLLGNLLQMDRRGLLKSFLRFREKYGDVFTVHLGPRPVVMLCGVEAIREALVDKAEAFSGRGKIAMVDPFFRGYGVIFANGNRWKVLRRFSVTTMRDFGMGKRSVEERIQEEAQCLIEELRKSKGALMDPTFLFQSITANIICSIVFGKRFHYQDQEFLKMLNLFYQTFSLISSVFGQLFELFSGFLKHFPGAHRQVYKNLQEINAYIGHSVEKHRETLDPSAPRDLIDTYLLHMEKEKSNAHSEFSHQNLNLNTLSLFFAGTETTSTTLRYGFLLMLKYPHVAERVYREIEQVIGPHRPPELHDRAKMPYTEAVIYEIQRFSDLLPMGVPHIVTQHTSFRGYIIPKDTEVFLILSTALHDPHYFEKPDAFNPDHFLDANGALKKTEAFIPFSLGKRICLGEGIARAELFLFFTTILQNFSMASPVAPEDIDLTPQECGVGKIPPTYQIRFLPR
Put plainly: Spectral binding titration. Particulars: for Kd: mean (SD). In outline: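 Human 2B6 (Y226H/K262R), co-expressed with GroEL/ES in E. coli JM109 and purified by Ni-NTA then CM-Sepharose; P450 quantified by reduced CO difference spectra. Titrated at 25 °C with stirring in 50 mM K-phosphate pH 7.4, 500 mM NaCl, 1 mM EDTA, 1 mM TCEP. Ligand was added from acetone (<1% final) and 350–700 nm spectra were recorded. High-spin fraction was derived by PCA against spin-state standards. KS came from a tight-binding fit, or a Hill fit for one ligand.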

For data set [3], the target named is T1, Cytochrome P450 2B6. Put plainly: Isothermal titration calorimetry. The class given is binding. Particulars: 25 °C. (ITC needs no label: the signal is the heat of the interaction.)
The target of data set [4] is T2, Cytochrome P450 2A6 (Homo sapiens, UniProt P11509).
T2 sequence (P11509 with tags, fused parts or gaps limits assumed): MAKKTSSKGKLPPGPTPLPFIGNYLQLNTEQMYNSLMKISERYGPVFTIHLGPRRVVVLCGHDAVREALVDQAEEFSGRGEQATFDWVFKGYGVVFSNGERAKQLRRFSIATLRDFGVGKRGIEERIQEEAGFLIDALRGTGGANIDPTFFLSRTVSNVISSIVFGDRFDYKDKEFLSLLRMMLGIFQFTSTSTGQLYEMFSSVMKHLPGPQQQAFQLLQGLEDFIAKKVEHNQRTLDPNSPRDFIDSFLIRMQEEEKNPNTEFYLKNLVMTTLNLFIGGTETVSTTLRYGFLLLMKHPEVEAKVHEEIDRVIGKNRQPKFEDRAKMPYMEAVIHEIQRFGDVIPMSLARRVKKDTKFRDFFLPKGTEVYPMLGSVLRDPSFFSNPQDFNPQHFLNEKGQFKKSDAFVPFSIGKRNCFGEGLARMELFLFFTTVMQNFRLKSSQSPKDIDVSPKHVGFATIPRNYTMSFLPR
As to the kind of experiment: Isothermal titration calorimetry. In kind it is binding. The following applies: 25 °C.

The subject of data set [5] is 2B6. As to the kind of experiment: Maximal binding affinity for 2B6 predicted from logP. Particulars: 298 K, based solely on enthalpy of desolvation, −1.364×logP. Details: species or system human.
Data set [6] deals with T2, Cytochrome P450 2A6. Put plainly: Spectral binding titration. The following applies: read-out: Ks (spectral dissociation constant), 25 °C, mean (SD).

Consider `Clc1ccccc1CN1CCc2sccc2C1` [ticlopidine], for which the “change in the fraction of high-spin P450” value in data set [1] is reported as 2 – 4%.

On to `CC1=CCC2C(C1)C2(C)C` (single isomer, unassigned; (+)) [(+)-3-carene], for which the “spectral shift upon binding” value in data set [2] (2B6, increase at 390 nm, decrease at 417 nm) is listed as “Type I spectral shift”. The Kd in data set [2] (read-out: Ks measured using the Hill equation giving the S50, spectral titration, 2B6, Hill equation, n=2) is 1600 nM. For the same molecule, in data set [2] (spectral titration, 25 °C, 2B6), the “ΔFh (maximal increase in fraction of high-spin P450)” value was 42.5 ± 3.4% and 42.5 (3.4) %. Also, in data set [3] (mean (SD)), the “KD (KA^−1 from ITC)” value is reported as 1.82 (0.61) 10^−6 M. Besides, in data set [3] (ITC, mean (SD)), the ΔG was −7.5 (1.4) kcal/mol and the ΔS was 3.2 (2.3) cal/mol/K. The ΔH in data set [3] (ITC, mean (SD) of at least three experiments) was −6.3 (2.2) kcal/mol.

As to (+)-α-Pinene, the Kd is 380 nM in data set [2] (read-out: Ks (spectral dissociation constant), spectral titration, 25 °C, 2B6); roughly 170 nM in data set [4] (ITC); roughly 220 nM in data set [3] (ITC); 34200 nM in data set [6]. In addition, the “KD (KA^−1 from ITC)” value was 0.17 (0.05) 10^−6 M in data set [4] (mean (SD)) and 0.22 (0.17) 10^−6 M in data set [3] (mean (SD)). In addition, the “maximal binding affinity predicted from logP” value in data set [5] is recorded as ~ −6 kcal/mol.

As to `COC(=O)[C@H](c1ccccc1Cl)N1CCc2sccc2C1` [clopidogrel], in data set [1], the “change in the fraction of high-spin P450” value is listed as 2 – 4%.
